{"source": "ChEMBL document CHEMBL4431326", "about": "“Tumor Targeting with Novel 6-Substituted Pyrrolo [2,3-d] Pyrimidine Antifolates with Heteroatom Bridge Substitutions via Cellular Uptake by Folate Receptor α and the Proton-Coupled Folate Transporter and Inhibition of de Novo Purine Nucleotide Biosynthesis” (J Med Chem, 2016)", "key": {"[1]": {"assay": "Cytotoxicity in RFC-null Chinese hamster R2 cells assessed as reduction in cell viability measured after 96 hrs by Cell-Titer Blue fluorescence analysis", "assay_type": "cell-based", "details": "Cricetulus griseus, R2, 96 h"}, "KB": {"test_system": "KB", "assay": "Antiproliferative activity against human KB cells expressing human RFC/FR-alpha/PCFT assessed as reduction in cell viability measured after 96 hrs in presence of folic acid by Cell-Titer Blue fluorescence analysis", "assay_type": "functional, cell-based"}, "[2]": {"molecular_target": "GAR transformylase/AICAR transformylase (Homo sapiens) (UniProt P31939+P22102)", "sequence (P31939 whole entry, looked up, one chain of several)": "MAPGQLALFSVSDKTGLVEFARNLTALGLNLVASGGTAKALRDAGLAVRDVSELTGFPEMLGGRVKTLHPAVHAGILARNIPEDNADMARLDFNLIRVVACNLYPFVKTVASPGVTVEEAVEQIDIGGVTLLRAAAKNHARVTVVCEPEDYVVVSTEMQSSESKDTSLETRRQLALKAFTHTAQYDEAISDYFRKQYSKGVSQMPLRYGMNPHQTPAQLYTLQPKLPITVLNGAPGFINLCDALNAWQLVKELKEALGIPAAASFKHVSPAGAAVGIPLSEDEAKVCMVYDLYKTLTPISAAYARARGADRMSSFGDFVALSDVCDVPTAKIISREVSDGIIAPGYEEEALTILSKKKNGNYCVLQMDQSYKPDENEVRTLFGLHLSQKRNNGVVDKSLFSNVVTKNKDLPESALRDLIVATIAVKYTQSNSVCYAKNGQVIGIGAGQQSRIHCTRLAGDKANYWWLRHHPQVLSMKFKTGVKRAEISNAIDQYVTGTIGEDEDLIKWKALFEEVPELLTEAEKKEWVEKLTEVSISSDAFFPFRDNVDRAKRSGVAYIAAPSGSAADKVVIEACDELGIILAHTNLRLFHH", "assay": "Inhibition of GARFTase/AICARFTase in human KB cells expressing RFC/FR-alpha/PCFT assessed as cell growth inhibition measured after 96 hrs in presence of 10 uM thymidine by Cell-Titer Blue fluorescence analysis", "assay_type": "cell-based"}, "[3]": {"molecular_target": "Folate receptor alpha (Homo sapiens) (UniProt P15328)", "sequence (P15328 25-234 limits assumed)": "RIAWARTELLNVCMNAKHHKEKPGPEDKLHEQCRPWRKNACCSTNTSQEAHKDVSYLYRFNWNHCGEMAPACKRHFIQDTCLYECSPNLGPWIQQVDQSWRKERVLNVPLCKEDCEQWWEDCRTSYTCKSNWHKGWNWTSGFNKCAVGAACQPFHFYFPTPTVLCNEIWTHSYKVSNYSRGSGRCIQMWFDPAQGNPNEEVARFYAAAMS", "assay": "Displacement of [3H]folic acid from human FR-alpha receptor expressed in Chinese hamster RT16 cells measured after 15 mins relative to folic acid", "assay_type": "cell-based", "design": "concentration or dose not given beside the values"}, "[4]": {"molecular_target": "T1, Proton-coupled folate transporter (Homo sapiens) (UniProt Q96NT5)", "T1 sequence (whole entry)": "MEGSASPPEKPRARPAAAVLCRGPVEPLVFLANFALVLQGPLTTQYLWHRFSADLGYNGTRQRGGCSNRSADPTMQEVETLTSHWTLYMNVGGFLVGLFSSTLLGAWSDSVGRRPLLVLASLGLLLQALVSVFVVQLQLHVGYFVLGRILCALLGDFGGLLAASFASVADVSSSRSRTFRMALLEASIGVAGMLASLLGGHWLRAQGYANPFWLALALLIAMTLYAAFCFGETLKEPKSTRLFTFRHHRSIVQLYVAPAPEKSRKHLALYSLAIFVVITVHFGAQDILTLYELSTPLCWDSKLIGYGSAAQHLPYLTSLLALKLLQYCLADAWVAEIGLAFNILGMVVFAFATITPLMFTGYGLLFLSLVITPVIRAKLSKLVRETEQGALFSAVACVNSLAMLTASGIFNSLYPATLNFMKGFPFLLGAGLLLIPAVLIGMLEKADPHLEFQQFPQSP", "assay": "Inhibition of [3H]MTX uptake at human PCFT expressed in Chinese hamster R2/PCFT4 cells at 10 uM and pH 5.5 measured after 5 mins", "assay_type": "cell-based"}, "[5]": {"molecular_target": "T2, Proton-coupled folate transporter (Homo sapiens, UniProt Q96NT5)", "T2 sequence (Q96NT5 whole entry)": "T1 sequence (whole entry)", "assay": "Inhibition of [3H]MTX uptake at human PCFT expressed in Chinese hamster R2/PCFT4 cells at pH 5.5 measured after 5 mins by Dixon plot analysis", "assay_type": "cell-based"}, "[6]": {"molecular_target": "T3, Trifunctional purine biosynthetic protein adenosine-3 (Homo sapiens, UniProt P22102)", "T3 sequence (P22102 whole entry)": "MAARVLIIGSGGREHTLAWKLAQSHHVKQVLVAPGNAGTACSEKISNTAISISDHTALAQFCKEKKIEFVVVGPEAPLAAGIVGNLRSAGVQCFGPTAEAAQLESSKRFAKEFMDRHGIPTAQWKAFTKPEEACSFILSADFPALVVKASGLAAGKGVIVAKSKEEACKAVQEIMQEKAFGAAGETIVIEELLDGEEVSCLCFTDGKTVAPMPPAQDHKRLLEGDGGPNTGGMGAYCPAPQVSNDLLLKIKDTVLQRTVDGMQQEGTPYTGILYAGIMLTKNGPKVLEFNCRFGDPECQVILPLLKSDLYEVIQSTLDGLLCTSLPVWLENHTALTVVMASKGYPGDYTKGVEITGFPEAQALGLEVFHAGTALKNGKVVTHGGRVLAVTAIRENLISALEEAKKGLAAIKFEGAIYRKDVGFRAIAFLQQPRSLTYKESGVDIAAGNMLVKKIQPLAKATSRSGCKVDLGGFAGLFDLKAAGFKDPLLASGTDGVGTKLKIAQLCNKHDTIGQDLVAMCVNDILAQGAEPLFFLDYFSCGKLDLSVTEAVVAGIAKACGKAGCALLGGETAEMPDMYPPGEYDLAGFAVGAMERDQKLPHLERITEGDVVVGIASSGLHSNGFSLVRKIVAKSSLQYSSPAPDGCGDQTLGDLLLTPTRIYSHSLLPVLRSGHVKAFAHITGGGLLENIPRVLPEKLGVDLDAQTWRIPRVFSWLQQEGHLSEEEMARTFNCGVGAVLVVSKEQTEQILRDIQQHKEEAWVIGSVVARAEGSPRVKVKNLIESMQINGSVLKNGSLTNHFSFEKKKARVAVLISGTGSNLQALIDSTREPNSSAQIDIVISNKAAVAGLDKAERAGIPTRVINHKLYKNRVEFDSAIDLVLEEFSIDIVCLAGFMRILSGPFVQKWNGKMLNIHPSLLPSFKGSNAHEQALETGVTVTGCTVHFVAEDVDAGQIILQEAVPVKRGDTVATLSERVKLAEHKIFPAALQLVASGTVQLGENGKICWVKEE", "assay": "Inhibition of GARFTase in human KB cells expressing RFC/FR-alpha/PCFT assessed as decrease in incorporation of [14C(U)]-glycine into [14C]formyl GAR incubated for 1 hr followed by addition of [14C(U)]-glycine measured after 16 hrs in presence of azaserine", "assay_type": "cell-based"}, "IGROV-1 [7]": {"test_system": "IGROV-1", "assay": "Antiproliferative activity against human IGROV1 cells expressing human FR-alpha/PCFT assessed as reduction in cell viability measured after 96 hrs in presence of folic acid by Cell-Titer Blue fluorescence analysis", "assay_type": "functional, cell-based", "details": "IGROV-1, 96 h"}, "IGROV-1 [8]": {"test_system": "IGROV-1", "assay": "Antitumor activity against human IGROV1 cells xenografted into folate-deficient diet fed SCID mouse assessed as tumor cell kill at 150 mg/kg, iv administered […] post 2 days of tumor implantation measured on day 20", "assay_type": "functional"}, "[9]": {"assay": "Toxicity in folate-deficient diet fed SCID mouse xenografted with human IGROV1 cells assessed as body weight loss at 96 and 150 mg/kg, iv administered […] post 2 days of tumor implantation measured during compound treatment", "assay_type": "organism-based", "details": "in vivo, 48 h", "outline": "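Female NCR SCID mice (11 weeks old, ~20 g) are fed a folate-deficient diet from 14 days before implant. IGROV1 fragments (30–60 mg) are trocar-implanted subcutaneously in both flanks, and mice are randomised at 5/group. Tail-vein dosing starts on day 2: 28 mg/kg/inj Q3dx5, or 96 or 150 mg/kg/inj Q3dx4. Vehicle is 5% ethanol, 1% Tween-80, 0.5% NaHCO3 in water at pH 6.5. Caliper tumor mass is (a×b²)/2, T/C is taken when controls reach 700–1200 mg, and weights are recorded daily.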"}, "IGROV-1 [10]": {"test_system": "IGROV-1", "assay": "Antitumor activity against human IGROV1 cells xenografted into standard diet fed SCID mouse assessed as tumor growth at 28 mg/kg, iv administered […] post 2 days of tumor implantation measured on day 20 relative to control", "assay_type": "functional", "outline": "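Female NCR SCID mice, 11 weeks, ~20 g, on folate-deficient or standard diet from 14 days pre-implant; bilateral s.c. IGROV1 fragments (30–60 mg); 5 mice/group; tail-vein dosing from day 2 (Q3d schedules) in 5% ethanol, 1% Tween-80, 0.5% NaHCO3, water, pH 6.5; caliper mass (a×b²)/2; T/C and T−C delay.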"}, "[11]": {"assay": "Toxicity in standard diet fed SCID mouse xenografted with human IGROV1 cells assessed as body weight loss at 96 and 150 mg/kg, iv administered qd for 4 times post 2 days of tumor implantation measured during compound treatment", "assay_type": "organism-based", "details": "in vivo, 48 h"}}, "note": "Activity calls are given as the source filed them. No cut-off for these calls is given here.", "data": [{"smiles": "Nc1nc2[nH]c(CCNc3ccc(C(=O)N[C@@H](CCC(=O)O)C(=O)O)cc3)cc2c(=O)[nH]1", "values": [{"measurement": "IC50", "setting": "[1]", "value": "> 1000", "unit": "nM"}, {"measurement": "IC50", "setting": "KB", "value": 666, "unit": "nM"}, {"measurement": "inhibition", "setting": "[2]", "value": "Active"}, {"measurement": "inhibition", "setting": "[3]", "value": "60 to 110", "unit": "%"}, {"measurement": "inhibition", "setting": "[4]", "value": "80 to 90", "unit": "%"}, {"measurement": "Ki", "setting": "[5]", "value": 850, "unit": "nM"}, {"measurement": "IC50", "setting": "[6]", "value": 2.64, "unit": "nM"}, {"measurement": "IC50", "setting": "IGROV-1 [7]", "value": 872, "unit": "nM"}, {"measurement": "LCK", "setting": "IGROV-1 [8]", "value": 2.3}, {"measurement": "Activity", "setting": "[9]", "value": "17 to 17.3", "unit": "%"}, {"measurement": "T/C", "setting": "IGROV-1 [10]", "value": 68, "unit": "%"}, {"measurement": "Activity", "setting": "[11]", "value": "Non-Toxic"}]}]}
